{"source": "paper PMC2650391", "about": "(Molecular cell, 2009)", "key": {"[1]": {"system": "H3K4me3 at Smc4, Egln1, Ext1 promoters", "test": "ChIP Realtime-PCR, H3K4me3 levels at target promoters", "format": "cell-based", "conditions": "doxorubicin treatment, all samples"}, "[2]": {"system": "H3K4me peptides / ING4 PHD finger", "test": "Biotinylated histone peptide pull-down, Western analysis", "format": "binding", "conditions": "individual substitutions, GST-fusion proteins"}, "T47D cells": {"system": "T47D cells", "test": "Soft agar assay, anchorage-independent growth", "format": "cell-based", "conditions": "colonies scored after 21 days, vs control vector", "procedure,_shortened": "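T47D cells stably carrying pMSCV-ING4, pMSCV-ING4D213A or empty pMSCV; 55,000 cells plated in […] soft agar growth medium over a 1% agar base layer. Medium refreshed every three days; colonies counted at day 21. Four independent experiments, S.E.M.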"}, "[3]": {"system": "gene promoters in HT1080 cells", "test": "ChIP-chip on whole genome promoter tiling arrays", "format": "cell-based", "conditions": "doxorubicin treatment; 292 doxorubicin-induced target promoters"}, "[4]": {"system": "Egln1, Ext1 and Smc4 mRNA", "test": "mRNA expression Realtime-PCR", "format": "cell-based", "conditions": "HT1080; relative to untreated wild-type cells", "procedure,_shortened": "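HT1080 cells stably carrying vector, Flag-ING4 or Flag-ING4D213A, with doxorubicin-induced DNA damage. Transcripts measured by real-time PCR with TaqMan gene expression assays. Values are relative change versus untreated wild-type cells; error bars s.e.m.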"}, "[5]": {"system": "purified polynucleosomes (H3K4me3)", "test": "Polynucleosome binding, Western analysis", "conditions": "recombinant proteins", "procedure,_shortened": "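Recombinant ING4 PHD finger proteins, wild type or carrying substitutions in the H3K4me3-binding surface, incubated with purified polynucleosomes. Bound material detected by Western blot with antibodies to the four core histones, H3K4me3 and H3K9me3.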"}, "H3K4me3": {"system": "H3K4me3", "test": "Global H3K4me3 levels, Western analysis of cell lysates", "format": "cell-based", "conditions": "demethylase transfection, ± ING4 overexpression", "procedure,_shortened": "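Cells transfected with Rbp2 or Plu-1 demethylase, with or without ING4 overexpression. Whole-cell lysates probed by Western blot for H3K4me3. Four independent experiments, error bars S.E.M.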"}, "HT1080 cells": {"system": "HT1080 cells", "test": "TUNEL assay of ING4-dependent apoptosis", "format": "cell-based", "conditions": "HT1080, 400 ng/ml doxorubicin 20 hours, 48 hours after transfection", "procedure,_shortened": "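HT1080 cells transfected with the plasmids, then given 400 ng/ml doxorubicin for 20 h, assayed 48 h after transfection. Cells fixed in methanol at −20C for 20 min, TUNEL-stained (TMR red) and mounted with DAPI. TUNEL-positive cells counted from images; s.e.m. from 3 independent fields.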"}}, "note": "Where no end group is shown, it is not given here."}
{"compound": "COc1cccc2c1C(=O)c1c(O)c3c(c(O)c1C2=O)C[C@@](O)(C(=O)CO)C[C@@H]3O[C@H]1C[C@H](N)[C@H](O)[C@H](C)O1", "note": "[doxorubicin]", "values": [{"measurement": "H3K4me3 levels at Smc4, Egln1 and Ext1 promoters", "setting": "[1]", "value": "modestly induced"}]}
{"compound": "D213A: ING4PHD with substitution D213A (EPTYCLCHQVSYGEMIGCANPDCSIEWFHFACVGLTTKPRGKWFCPR; cysteine pairing not given here; also: GST fusion, end not given here)", "values": [{"measurement": "binding of ING4PHD mutants to H3K4me peptides in pull-down", "setting": "[2]", "value": "abrogated binding of the ING4PHD to the H3K4me peptides"}]}
{"compound": "ING4D213A: ING4 with a point mutation that abrogates H3K4me3 binding", "values": [{"measurement": "growth in soft agar", "setting": "T47D cells", "value": "failed to inhibit soft agar growth"}, {"measurement": "average occupancy on DNA damage-dependent promoters", "setting": "[3]", "value": "largely absent compared to the wild-type protein"}, {"measurement": "baseline smc4 expression", "setting": "[4]", "value": "inhibits baseline expression"}]}
{"compound": "ING4PHD: recombinant ING4 PHD finger, aa 195–241 (EPTYCLCHQVSYGEMIGCDNPDCSIEWFHFACVGLTTKPRGKWFCPR; cysteine pairing not given here; also: GST fusion, end not given here)", "values": [{"measurement": "interaction with H3K4me3 in nucleosomes", "setting": "[5]", "value": "occurs in the context of nucleosomes"}]}
{"compound": "PLU-1: H3K4me3-demethylase", "values": [{"measurement": "total H3K4me3 levels", "setting": "H3K4me3", "value": "decreased total H3K4me3 levels"}, {"measurement": "ING4-dependent apoptosis", "setting": "HT1080 cells", "value": "abrogated ING4-dependent apoptosis"}]}
{"compound": "RBP2: H3K4me3-demethylase", "values": [{"measurement": "total H3K4me3 levels", "setting": "H3K4me3", "value": "decreased total H3K4me3 levels"}, {"measurement": "ING4-dependent apoptosis", "setting": "HT1080 cells", "value": "abrogated ING4-dependent apoptosis"}]}
{"compound": "W221A: ING4PHD with substitution W221A (EPTYCLCHQVSYGEMIGCDNPDCSIEAFHFACVGLTTKPRGKWFCPR; cysteine pairing not given here; also: GST fusion, end not given here)", "values": [{"measurement": "binding of ING4PHD mutants to H3K4me peptides in pull-down", "setting": "[2]", "value": "abrogated binding of the ING4PHD to the H3K4me peptides"}]}
{"compound": "Y198A: ING4PHD with substitution Y198A (EPTACLCHQVSYGEMIGCDNPDCSIEWFHFACVGLTTKPRGKWFCPR; cysteine pairing not given here; also: GST fusion, end not given here)", "values": [{"measurement": "binding of ING4PHD mutants to H3K4me peptides in pull-down", "setting": "[2]", "value": "abrogated binding of the ING4PHD to the H3K4me peptides"}]}
